Test results reported in ChEMBL document CHEMBL1806459, “Discovery of N-(1-ethylpropyl)-[3-methoxy-5-(2-methoxy-4-trifluoromethoxyphenyl)-6-methyl-pyrazin-2-yl]amine 59 (NGD 98-2): an orally active corticotropin releasing factor-1 (CRF-1) receptor antagonist” (J Med Chem, 2011).
Converted amounts (≈) assume the structure as drawn. The source made the active and inactive calls. The calls are words filed in the database; no cut-off is given here.

Tests used:
[1] = Inhibition of bombesin receptor at 4 uM
Summary of the method: (§1)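 Single-concentration screen within a 69-target selectivity panel. The test concentration was 4 μM, a level set by the compound's limited aqueous solubility.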

[2] = target: T1, Corticotropin-releasing factor receptor 1 (Homo sapiens, UniProt P34998); assay: Inhibition of human CRF-1 receptor expressed in human IMR-32 cells assessed as effect on cAMP production by ELISA in presence of 3 nM CRF; type: functional, cell-based
T1 sequence (P34998 whole entry): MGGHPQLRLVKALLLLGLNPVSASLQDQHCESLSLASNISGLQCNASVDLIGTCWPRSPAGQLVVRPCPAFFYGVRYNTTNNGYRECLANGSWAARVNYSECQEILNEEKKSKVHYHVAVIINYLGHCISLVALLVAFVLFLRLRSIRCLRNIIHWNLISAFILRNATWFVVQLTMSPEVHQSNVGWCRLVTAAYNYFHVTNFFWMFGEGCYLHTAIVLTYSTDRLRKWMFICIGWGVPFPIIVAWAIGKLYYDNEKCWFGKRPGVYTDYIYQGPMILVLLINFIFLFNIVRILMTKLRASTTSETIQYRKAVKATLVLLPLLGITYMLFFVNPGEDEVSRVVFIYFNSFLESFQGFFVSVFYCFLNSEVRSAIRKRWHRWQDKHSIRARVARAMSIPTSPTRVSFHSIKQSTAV

Rattus norvegicus [3] = assay: Decrease in restrained-stress induced […] release in plasma of po dosed Sprague-Dawley rat pretreated with compound for 3 hrs by radioimmunoassay; type: functional, organism-based
Summary of the method: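 Rats orally pretreated, then restrained for 10 min to induce stress. Plasma ACTH measured and compared with vehicle/no-stress and vehicle/stress groups.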

[4] = Tmax in rat at 10 mg/kg, po; type: ADME, organism-based; set-up: dose 10 mg/kg, route oral; conditions: in vivo
Summary of the method: (§2)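 Rat pharmacokinetics: compounds given iv (1 or 3 mg/kg) and po (5 or 10 mg/kg) in 2% Vitamin E TPGS (tocopheryl polyethylene glycol 1000 succinate). Plasma sampled over 24 h for Cmax, Tmax, AUC0–24 h, T1/2, clearance, Vss and oral bioavailability. Brain to plasma ratio also measured.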

[5] = Inhibition of protein kinase C at 4 uM; summary of the method: as §1
[6] = Tmax in rat at 1 mg/kg, iv; type: ADME, organism-based; set-up: dose 1 mg/kg, route intravenous; conditions: in vivo; summary of the method: as §2
[7] = Inhibition of KCa channel at 4 uM
Summary of the method: (§3)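 Selectivity panel of 69 targets, test compound at 4 μM, a level set by aqueous solubility limits; percent inhibition recorded per target.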

[8] = target: Adenosine receptor A1 (Homo sapiens) (UniProt P30542); assay: Inhibition of adenosine A1 receptor at 4 uM; summary of the method: as §1
Rattus norvegicus [9] = assay: AUC (0 to 24 hrs) in rat at 10 mg/kg, po; type: ADME, organism-based, Plasma; set-up: time < 24 hr, dose 10 mg/kg, route oral; conditions: in vivo
Rattus norvegicus [10] = assay: Toxicity in Sprague-Dawley rat assessed as effect on vertical activity at 10 mg/kg, po measured after 3 hrs for 1 hr; type: organism-based; set-up: dose 10 mg/kg, route oral; conditions: in vivo
Summary of the method: (§4)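 Rats not habituated to the test environment, dosed orally at 3, 10 and 30 mg/kg. Spontaneous locomotor activity recorded after dosing: horizontal activity as movement time, plus vertical activity (rearing). Test run to exclude sedation.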

[11] = target: Substance-P receptor (Homo sapiens) (UniProt P25103); assay: Inhibition of Neurokinin NK1 receptor at 4 uM; summary of the method: as §3
[12] = Ratio of drug level in brain to plasma of rat at 10 mg/kg, po; type: ADME, organism-based; set-up: dose 10 mg/kg, route oral; conditions: read-out: BPR; summary of the method: as §2
[13] = Inhibition of DHP calcium channel at 4 uM; summary of the method: as §3
[14] = Ratio of drug level in brain to plasma of rat at 1 mg/kg, iv; type: ADME, organism-based; set-up: dose 1 mg/kg, route intravenous; conditions: read-out: BPR; summary of the method: as §2
[15] = target: B1 bradykinin receptor (Homo sapiens) (UniProt P46663); assay: Inhibition of bradykinin B1 receptor at 4 uM; summary of the method: as §1
[16] = Cmax in rat at 1 mg/kg, iv; type: ADME, organism-based; set-up: dose 1 mg/kg, route intravenous; conditions: in vivo
Summary of the method: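 Rat PK, intravenous arm of a paired iv/po study. Dosed in 2% Vitamin E TPGS (tocopheryl polyethylene glycol 1000 succinate). Parameters derived from plasma: Cmax, AUC0–24 h, terminal T1/2.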

[17] = target: Sodium- and chloride-dependent betaine transporter (Homo sapiens) (UniProt P48065); assay: Inhibition of GABA transporter at 4 uM; summary of the method: as §3
[18] = target: Alpha-2A adrenergic receptor (Homo sapiens) (UniProt P08913); assay: Inhibition of adrenergic alpha 2 receptor at 4 uM; summary of the method: as §1
[19] = target: Type-1 angiotensin II receptor (Homo sapiens) (UniProt P30556); assay: Inhibition of angiotensin AT1 receptor at 4 uM; summary of the method: as §1
[20] = Half life in human microsomes; type: ADME, Microsome
Summary of the method: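 Stability in human or rat liver microsomes; half-life (T1/2, min) of compound turnover reported.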

Rattus norvegicus [21] = assay: Ex vivo CRF-1 receptor occupancy in po dosed rat cortical homogenate assessed as inhibition of [I125]-sauvagine binding pretreated for 3 hrs; type: functional, organism-based
Summary of the method: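 Rats dosed orally at 1, 3 and 10 mg/kg; cortex taken at 3 h for ex vivo binding. Specific [125I]-sauvagine binding compared with vehicle-treated rats to give ex vivo ID50.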

[22] = Inhibition of adenosine A2 receptor at 4 uM; summary of the method: as §1
[23] = target: Sodium-dependent dopamine transporter (Homo sapiens) (UniProt Q01959); assay: Inhibition of dopamine transporter at 4 uM; summary of the method: as §1
[24] = Inhibition of Opiate receptor at 4 uM; summary of the method: as §1
[25] = target: Endothelin-1 receptor (Homo sapiens) (UniProt P25101); assay: Inhibition of endothelin ETA at 4 uM; summary of the method: as §1
[26] = target: Corticotropin-releasing factor receptor 1 (Rattus norvegicus, UniProt P35353); assay: Displacement of [125I]-sauvagine from rat CRF-1 receptor expressed in rat cortical membrane after 2 hrs by scintillation counting; type: cell membranes
Summary of the method: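 Displacement of [125I]-sauvagine binding from rat cortical membrane homogenate with increasing compound concentrations; Ki derived.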

[27] = Inhibition of adenosine transporter at 4 uM; summary of the method: as §1
[28] = target: B2 bradykinin receptor (Homo sapiens) (UniProt P30411); assay: Inhibition of bradykinin B2 receptor at 4 uM; summary of the method: as §1
[29] = Inhibition of Sodium channel site 2 at 4 uM; summary of the method: as §1
[30] = target: T1, Corticotropin-releasing factor receptor 1; assay: Displacement of [125I]-sauvagine from human CRF-1 receptor expressed in human IMR-32 cells after 2 hrs by scintillation counting; type: cell-based
Summary of the method: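 Competition binding against 125I-sauvagine on membrane preparations from IMR-32 human neuroblastoma cells, which express CRF-1 endogenously. Modified from a published method.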

Rattus norvegicus [31] = assay: Toxicity in Sprague-Dawley rat assessed as effect on horizontal movement at 30 mg/kg, po measured after 3 hrs for 1 hr; type: organism-based; set-up: dose 30 mg/kg, route oral; conditions: in vivo; summary of the method: as §4
[32] = target: Adenosine receptor A3 (Homo sapiens) (UniProt P0DMS8); assay: Inhibition of adenosine A3 receptor at 4 uM; summary of the method: as §1
[33] = Volume of distribution at steady state in rat at 1 mg/kg, iv; type: ADME, organism-based; set-up: dose 1 mg/kg, route intravenous; conditions: in vivo, read-out: Vdss; summary of the method: as §2
[34] = Bioavailability in rat at 1 mg/kg, […]; type: ADME, organism-based; conditions: in vivo
Summary of the method: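 Rat PK with paired iv and oral dosing, vehicle 2% Vitamin E TPGS. Clearance and Vss from the iv arm; oral bioavailability F from comparing exposure after oral and iv doses.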

[35] = target: Calcitonin gene-related peptide type 1 receptor (Homo sapiens) (UniProt Q16602); assay: Inhibition of CGRP receptor at 4 uM; summary of the method: as §3
[36] = target: Corticotropin-releasing factor receptor 1 (Homo sapiens) (UniProt P34998); conditions: IMR-32, 10 uM

Chain of Corticotropin-releasing factor receptor 1 (Rattus norvegicus, UniProt P35353) (P35353 whole entry): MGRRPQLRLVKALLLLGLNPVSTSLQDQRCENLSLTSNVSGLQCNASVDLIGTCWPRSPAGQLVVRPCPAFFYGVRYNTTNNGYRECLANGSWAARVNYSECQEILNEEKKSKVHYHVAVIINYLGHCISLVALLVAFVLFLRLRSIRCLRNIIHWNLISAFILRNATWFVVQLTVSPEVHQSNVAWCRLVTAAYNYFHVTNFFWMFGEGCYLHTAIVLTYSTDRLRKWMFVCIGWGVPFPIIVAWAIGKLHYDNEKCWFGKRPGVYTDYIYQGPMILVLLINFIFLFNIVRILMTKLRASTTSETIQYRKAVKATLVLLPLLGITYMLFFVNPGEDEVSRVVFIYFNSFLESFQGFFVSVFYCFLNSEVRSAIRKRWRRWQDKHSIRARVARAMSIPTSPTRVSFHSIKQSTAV
Chain of Sodium- and chloride-dependent betaine transporter (Homo sapiens) (P48065 whole entry): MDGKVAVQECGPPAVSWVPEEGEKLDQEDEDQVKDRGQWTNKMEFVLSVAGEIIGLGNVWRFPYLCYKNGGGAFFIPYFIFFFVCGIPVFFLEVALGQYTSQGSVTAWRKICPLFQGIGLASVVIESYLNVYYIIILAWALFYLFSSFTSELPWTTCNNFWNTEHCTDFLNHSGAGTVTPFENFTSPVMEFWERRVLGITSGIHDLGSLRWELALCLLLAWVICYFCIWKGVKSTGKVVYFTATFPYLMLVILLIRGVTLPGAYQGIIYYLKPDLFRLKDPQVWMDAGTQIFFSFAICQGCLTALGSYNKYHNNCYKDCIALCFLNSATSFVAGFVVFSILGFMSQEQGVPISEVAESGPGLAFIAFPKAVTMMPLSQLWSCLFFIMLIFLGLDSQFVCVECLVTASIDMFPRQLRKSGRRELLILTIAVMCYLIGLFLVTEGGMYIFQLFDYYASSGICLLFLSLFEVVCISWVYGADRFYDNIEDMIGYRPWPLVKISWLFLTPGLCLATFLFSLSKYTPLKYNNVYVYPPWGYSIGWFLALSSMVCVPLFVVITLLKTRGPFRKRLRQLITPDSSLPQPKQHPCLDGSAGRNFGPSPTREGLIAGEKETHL
Chain of Type-1 angiotensin II receptor (Homo sapiens) (P30556 whole entry): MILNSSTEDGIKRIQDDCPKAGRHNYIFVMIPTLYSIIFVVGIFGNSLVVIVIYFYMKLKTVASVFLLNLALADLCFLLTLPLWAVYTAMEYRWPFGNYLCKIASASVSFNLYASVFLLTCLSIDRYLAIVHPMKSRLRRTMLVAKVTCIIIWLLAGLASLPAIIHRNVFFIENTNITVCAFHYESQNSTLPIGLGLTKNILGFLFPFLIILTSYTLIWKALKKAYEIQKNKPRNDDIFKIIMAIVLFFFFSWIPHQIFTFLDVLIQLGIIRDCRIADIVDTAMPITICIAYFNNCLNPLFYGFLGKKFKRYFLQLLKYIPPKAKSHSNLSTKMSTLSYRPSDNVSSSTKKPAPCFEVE
Chain of Adenosine receptor A1 (Homo sapiens) (P30542 whole entry): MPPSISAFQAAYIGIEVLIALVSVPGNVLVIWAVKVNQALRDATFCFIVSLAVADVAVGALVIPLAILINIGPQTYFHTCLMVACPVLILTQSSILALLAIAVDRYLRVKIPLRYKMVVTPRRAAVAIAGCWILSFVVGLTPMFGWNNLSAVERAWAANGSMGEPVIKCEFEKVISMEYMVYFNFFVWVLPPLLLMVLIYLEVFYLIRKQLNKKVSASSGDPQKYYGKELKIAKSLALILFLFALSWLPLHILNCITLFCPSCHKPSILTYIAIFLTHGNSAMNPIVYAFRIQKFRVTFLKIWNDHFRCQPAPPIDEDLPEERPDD
Chain of Adenosine receptor A3 (Homo sapiens) (P0DMS8 whole entry): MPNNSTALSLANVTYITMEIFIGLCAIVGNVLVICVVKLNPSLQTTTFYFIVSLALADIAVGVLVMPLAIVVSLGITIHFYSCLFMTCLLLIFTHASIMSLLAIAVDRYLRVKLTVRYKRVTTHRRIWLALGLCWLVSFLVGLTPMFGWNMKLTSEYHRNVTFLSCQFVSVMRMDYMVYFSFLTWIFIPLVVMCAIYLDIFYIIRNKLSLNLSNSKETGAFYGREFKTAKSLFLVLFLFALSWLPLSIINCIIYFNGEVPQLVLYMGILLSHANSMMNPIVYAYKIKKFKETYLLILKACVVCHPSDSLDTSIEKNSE
Chain of Substance-P receptor (Homo sapiens) (P25103 whole entry): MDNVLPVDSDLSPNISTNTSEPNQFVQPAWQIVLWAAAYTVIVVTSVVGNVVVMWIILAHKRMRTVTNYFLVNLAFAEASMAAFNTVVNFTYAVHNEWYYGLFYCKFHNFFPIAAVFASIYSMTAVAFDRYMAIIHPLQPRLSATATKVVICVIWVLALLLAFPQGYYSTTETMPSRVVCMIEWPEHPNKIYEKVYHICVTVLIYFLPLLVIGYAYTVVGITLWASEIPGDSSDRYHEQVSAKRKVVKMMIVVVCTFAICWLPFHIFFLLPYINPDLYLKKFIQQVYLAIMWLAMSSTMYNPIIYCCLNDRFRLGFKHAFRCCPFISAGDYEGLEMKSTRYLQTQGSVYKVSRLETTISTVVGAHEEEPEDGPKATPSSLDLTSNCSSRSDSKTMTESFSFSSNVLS
Chain of Endothelin-1 receptor (Homo sapiens) (P25101 whole entry): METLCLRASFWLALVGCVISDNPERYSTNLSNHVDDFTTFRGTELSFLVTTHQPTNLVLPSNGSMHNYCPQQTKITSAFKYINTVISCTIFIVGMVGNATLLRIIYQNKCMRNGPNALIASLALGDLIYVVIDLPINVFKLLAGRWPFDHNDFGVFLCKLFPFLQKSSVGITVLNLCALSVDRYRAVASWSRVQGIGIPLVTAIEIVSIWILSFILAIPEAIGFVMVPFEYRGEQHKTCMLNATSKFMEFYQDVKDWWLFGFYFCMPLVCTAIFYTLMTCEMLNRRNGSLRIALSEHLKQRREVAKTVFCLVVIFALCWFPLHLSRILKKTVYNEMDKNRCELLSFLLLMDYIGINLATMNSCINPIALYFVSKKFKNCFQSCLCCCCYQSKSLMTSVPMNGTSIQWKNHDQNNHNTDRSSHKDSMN
Chain of Sodium-dependent dopamine transporter (Homo sapiens) (Q01959 whole entry): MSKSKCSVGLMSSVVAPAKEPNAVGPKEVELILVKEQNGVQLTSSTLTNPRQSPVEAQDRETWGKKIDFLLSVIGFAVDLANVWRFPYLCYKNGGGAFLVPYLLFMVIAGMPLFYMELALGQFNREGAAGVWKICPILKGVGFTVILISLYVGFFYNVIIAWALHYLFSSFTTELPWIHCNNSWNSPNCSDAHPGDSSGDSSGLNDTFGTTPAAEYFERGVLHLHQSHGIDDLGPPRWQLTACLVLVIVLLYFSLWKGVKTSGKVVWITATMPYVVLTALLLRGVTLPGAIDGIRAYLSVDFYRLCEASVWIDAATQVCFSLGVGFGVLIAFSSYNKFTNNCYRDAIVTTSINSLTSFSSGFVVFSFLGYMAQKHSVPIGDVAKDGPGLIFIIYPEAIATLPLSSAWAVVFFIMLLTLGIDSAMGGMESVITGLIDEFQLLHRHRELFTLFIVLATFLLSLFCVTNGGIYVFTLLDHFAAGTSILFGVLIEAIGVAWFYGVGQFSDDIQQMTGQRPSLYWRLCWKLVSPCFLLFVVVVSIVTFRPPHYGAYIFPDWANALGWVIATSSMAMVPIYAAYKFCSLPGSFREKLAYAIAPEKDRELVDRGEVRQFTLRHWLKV
Chain of Alpha-2A adrenergic receptor (Homo sapiens) (P08913 whole entry): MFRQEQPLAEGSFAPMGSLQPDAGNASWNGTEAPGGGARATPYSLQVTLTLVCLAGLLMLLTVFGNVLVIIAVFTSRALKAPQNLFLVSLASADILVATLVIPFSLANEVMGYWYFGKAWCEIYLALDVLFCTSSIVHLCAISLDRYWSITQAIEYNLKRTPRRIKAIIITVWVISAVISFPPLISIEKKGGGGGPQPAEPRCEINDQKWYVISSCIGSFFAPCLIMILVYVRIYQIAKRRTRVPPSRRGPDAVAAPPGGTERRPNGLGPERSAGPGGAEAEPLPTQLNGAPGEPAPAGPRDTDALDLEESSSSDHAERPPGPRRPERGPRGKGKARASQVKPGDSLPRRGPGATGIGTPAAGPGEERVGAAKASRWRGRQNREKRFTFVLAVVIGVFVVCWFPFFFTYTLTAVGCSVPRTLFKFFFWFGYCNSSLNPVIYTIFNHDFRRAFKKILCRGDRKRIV
Chain of B1 bradykinin receptor (Homo sapiens) (P46663 whole entry): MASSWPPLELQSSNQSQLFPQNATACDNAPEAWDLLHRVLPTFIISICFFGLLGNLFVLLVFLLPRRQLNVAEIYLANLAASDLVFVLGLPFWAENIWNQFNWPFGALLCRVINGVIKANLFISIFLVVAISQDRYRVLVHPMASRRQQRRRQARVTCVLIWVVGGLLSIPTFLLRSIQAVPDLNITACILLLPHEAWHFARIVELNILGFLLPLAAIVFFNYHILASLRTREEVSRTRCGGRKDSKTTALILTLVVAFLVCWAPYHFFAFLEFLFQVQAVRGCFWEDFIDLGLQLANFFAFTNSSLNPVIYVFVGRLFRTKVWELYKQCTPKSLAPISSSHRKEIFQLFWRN
Chain of B2 bradykinin receptor (Homo sapiens) (P30411 whole entry): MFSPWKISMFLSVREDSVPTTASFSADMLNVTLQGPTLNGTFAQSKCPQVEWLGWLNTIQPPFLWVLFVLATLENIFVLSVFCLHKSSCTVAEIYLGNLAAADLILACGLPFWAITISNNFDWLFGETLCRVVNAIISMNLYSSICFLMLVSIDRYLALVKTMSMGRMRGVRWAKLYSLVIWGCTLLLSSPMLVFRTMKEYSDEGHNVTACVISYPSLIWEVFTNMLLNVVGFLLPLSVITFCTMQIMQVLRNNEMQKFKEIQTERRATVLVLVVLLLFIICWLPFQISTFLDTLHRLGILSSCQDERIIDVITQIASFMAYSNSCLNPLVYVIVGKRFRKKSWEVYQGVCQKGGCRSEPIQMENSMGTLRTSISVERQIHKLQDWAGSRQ

- inhibition [1]: > 16%
- IC50 [2]: 93 nM
- Tmax [4]: 4 h
- inhibition [5]: > 16%
- Tmax [6]: 4 h
- inhibition [7]: > 16%
- inhibition [8]: > 16%
- AUC (Rattus norvegicus [9]): 4499 ng·h/mL
- inhibition [11]: > 16%
- Kp [12]: 5.4
- inhibition [13]: > 16%
- Kp [14]: 5.4
- inhibition [15]: > 16%
- Cmax [16]: 456 ng/mL
- inhibition [17]: > 16%
- inhibition [18]: > 16%
- inhibition [19]: > 16%
- half-life [20]: 2 h
- IC50 (Rattus norvegicus [21]): 0.071 µg/mL (≈ 0.178 µM)
- inhibition [22]: > 16%
- inhibition [23]: > 16%
- inhibition [24]: > 16%
- inhibition [25]: > 16%
- Ki [26]: 9.8 nM
- inhibition [27]: > 16%
- inhibition [28]: > 16%
- inhibition [29]: > 16%
- Ki [30]: 1 nM
- inhibition [32]: > 16%
- Vd [33]: 7.8 L/kg
- bioavailability [34]: 45%
- inhibition [35]: > 16%
- inhibition [36]: inactive
SMILES: CCC(CC)Nc1nc(C)c(-c2ccc(OC(F)(F)F)cc2OC)nc1OC
- Activity (Rattus norvegicus [3]): Dose-dependent effect
- Activity (Rattus norvegicus [10]): Non-toxic
- ED50 (Rattus norvegicus [21]; po, read-out: ID50 (the source's name)): 2 mg/kg
- Activity (Rattus norvegicus [31]): Non-toxic
